An excerpt weighted towards active compounds, which were near 3.5% of everything screened.
MrgX1 allo act – human MrgX1 positive allosteric modulation, primary screen; MrgX1-HEK293, Fluo-4 calcium flux, FDSS; stronger effect = higher value; B-score at 10 µM; hit rate 0.63% among 310,000; AID 588675;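 active = plate-corrected calcium response at least 3 library SD above typical, normal starting fluorescence, not activating the receptor alone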;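 note: compound read alongside a low EC10 to EC30 dose of BAM8-22 agonist; peak minus trough fluorescence over baseline measured at the second addition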
Target sequence (Q96LB2 whole entry, looked up): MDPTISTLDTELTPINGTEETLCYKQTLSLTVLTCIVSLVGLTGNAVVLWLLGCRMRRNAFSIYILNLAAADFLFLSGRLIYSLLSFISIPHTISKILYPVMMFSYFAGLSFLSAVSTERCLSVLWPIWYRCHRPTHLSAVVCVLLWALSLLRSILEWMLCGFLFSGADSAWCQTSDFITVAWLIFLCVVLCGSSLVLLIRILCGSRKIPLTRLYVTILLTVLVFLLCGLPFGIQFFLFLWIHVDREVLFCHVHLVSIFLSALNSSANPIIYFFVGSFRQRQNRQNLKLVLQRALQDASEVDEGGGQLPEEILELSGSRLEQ
RGS4 block – inhibitors of human RGS4. HEK293 M3R/RGS4 inducible, Fluo-4 calcium flux; stronger effect = higher value; triggered by carbachol at its EC20. B-score at 10 µM. hit rate 0.45% among 310,000. AID 463165;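 active = B-score, a plate-corrected calcium signal, over three deviations above library mean, with baseline fluorescence within five deviations of library mean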;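 note: RGS4 expression induced by doxycycline in cells with stable M3 receptor; B-score is computed from the integrated fluorescence ratio over baseline after carbachol; higher B-score means a larger calcium signal and so more RGS4 inhibition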
Target sequence (P49798 whole entry, looked up): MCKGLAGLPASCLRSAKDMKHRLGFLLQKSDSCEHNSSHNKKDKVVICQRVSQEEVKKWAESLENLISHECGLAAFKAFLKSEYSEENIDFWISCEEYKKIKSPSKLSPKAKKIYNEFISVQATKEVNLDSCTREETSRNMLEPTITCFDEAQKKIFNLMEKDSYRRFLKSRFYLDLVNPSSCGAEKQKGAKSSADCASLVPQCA
RGS4 pot – RGS4 potentiation or activation. B-score at 10 µM. HEK293 M3R/inducible RGS4, carbachol calcium flux Fluo4; stronger effect = lower value. hit rate 0.92% among 310,000. AID 463111;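 active = B-score of the integrated calcium signal more than 4 SD below the library mean, with starting fluorescence not abnormally high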;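 note: negative B-score means reduced calcium response which marks RGS4 activation or potentiation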
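Test system: HEK293 cells with stable M3R and inducible RGS4; also added: carbachol at ECmax as muscarinic agonist stimulus; schedule: dye loading 30 min 37 °C, buffer rest 30 min RT; technique: kinetic calcium fluorescence imaging with Fluo4-AM dye, 2 µM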
MrgX1 antag – blocks BAM8-22 activation of human MrgX1 receptor | hit rate 1.3% among 310,000 | AID 588676 | MRGX1-HEK293 calcium flux, Fluo-4, BAM8-22 antagonism; stronger effect = lower value | Q96LB2 | B-score at 10 µM;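 active = calcium-response B-score plate-corrected more than 3 library SD below zero, starting fluorescence within 5 deviations, no agonist response on first addition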;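 note: peak minus trough fluorescence over baseline after final BAM8-22 challenge near maximal dose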
MrgX1 ag – activates human MrgX1 receptor signaling; MrgX1-HEK293 cells, Fluo-4 calcium fluorescence, agonist mode; stronger effect = higher value; AID 588627; hit rate 0.44% among 310,000; B-score at 10 µM;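 active = calcium response B-score plate-corrected fluorescence ratio at least 3 library SD, with starting fluorescence B-score inside 5 SD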
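Assay system: MrgX1-expressing HEK293 cells / Amount: fifteen thousand cells per well / Doses: test compound in the initial addition of three / Timing: cells plated overnight, dye loaded 0.5 h 37 °C, 0.5 h room temperature / Technique: kinetic calcium dye fluorescence, Fluo-4 NW / Control set: positive and negative controls per plate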
MrgX1 ag confirm – confirmation of human MrgX1 receptor agonists. shares compounds with MrgX1 ag. MrgX1-HEK293, Fluo-4 calcium fluorescence, FDSS. activation, % at 10 µM. hit rate 78% among 600;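 active = calcium signal rise, corrected for plate position, at least 3 library SD high, with starting brightness within 5 such deviations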
MrgX1 PAM conf – human MrgX1 positive allosteric modulation, re-confirmation; hit rate 13% among 1,200; AID 602413; activation (ratio percentage), % at 10 µM; MrgX1-HEK293, Fluo-4 calcium fluorescence, FDSS; shares compounds with MrgX1 allo act;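 active = ratio at least 3 SD above the weak peptide control, stable starting fluorescence, no direct agonism earlier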;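 note: compound followed by low BAM8-22 agonist challenge near EC20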
HEK293 Ca flux – MrgX1 antagonist counter-screen hit in parental HEK293 cells | AID 624111 | shares compounds with MrgX1 antag | Fluo-4 calcium fluorescence, FDSS | fluorescence ratio F(max-min)/F0 at 10 µM | hit rate 2% among 4,000;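 active = duplicate-averaged calcium fluorescence ratio at least three times the standard deviation of buffer wells, a nonspecific response in parental cells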
HEK293 Ca counter – counter-screen for MrgX1 allosteric activators: effect in parental HEK293 cells | shares compounds with MrgX1 antag | parental HEK293 calcium flux, Fluo-4 fluorescence ratio; stronger effect = higher value | fluorescence ratio F(max-min)/F0 at 10 µM | hit rate 0.4% among 4,000;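 active = calcium fluorescence ratio, averaged over duplicates, at least 3 SD of the buffer-well ratio, meaning a nonspecific response in receptor-free cells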;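 note: untransfected parental HEK293 lacking MrgX1 used as counterscreen for MrgX1 allosteric activators; fluorescence change taken during the second addition on a kinetic imager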
HEK293 Ca cntr2 – MrgX1 activator counter-screen hit in parental HEK293 cells. fluorescence ratio F(max-min)/F0 at 10 µM. hit rate 8.7% among 4,000. Fluo-4 calcium fluorescence (FDSS); stronger effect = higher value. AID 624115. shares compounds with MrgX1 antag;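 active = calcium fluorescence ratio at least three times the spread of buffer wells, meaning a non-specific response in parental cells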
Large screens that a line does not name were inactive (follow-up assays come after a bar, where shown).

CC(=O)Nc1ccc(S(=O)(=O)/N=C2\SCCN2S(=O)(=O)c2ccc(NC(C)=O)cc2)cc1	MrgX1 ag 41.1 | MrgX1 ag confirm 270.3% | HEK293 Ca flux inactive | HEK293 Ca counter inactive | HEK293 Ca cntr2 inactive
COc1cc(/C=C2/C(=N)N3C(=NC2=O)SN=C3S(=O)(=O)C(C)C)ccc1OC(=O)c1ccco1	MrgX1 allo act 38 | MrgX1 PAM conf 37% | HEK293 Ca flux inactive | HEK293 Ca counter inactive | HEK293 Ca cntr2 inactive
COC(=O)c1ccc(N2C(=O)CC(Sc3n[nH]c(C)n3)C2=O)cc1 (configuration not stated)	MrgX1 allo act 7.8 | MrgX1 PAM conf inactive | HEK293 Ca flux inactive | HEK293 Ca counter inactive | HEK293 Ca cntr2 inactive
CSCCC(N=C1NS(=O)(=O)c2ccccc21)C(=O)NCCc1ccccc1 (configuration not stated)	none
COC(=O)C1(C)NC(c2ccc(OC)cc2)C2C(=O)N(c3ccccc3)C(=O)C21 (configuration not stated)	none
CCC(C(=O)NCCCN1CC(C)CC(C)C1)n1nc(C)c2sc3ccccc3c2c1=O (configuration not stated)	none
CCN1C(=O)/C(=C/c2ccc(N3CCCC3)cc2)NC1=S	MrgX1 ag 70.2 | MrgX1 ag confirm inactive | HEK293 Ca flux 0.02 | HEK293 Ca counter inactive | HEK293 Ca cntr2 251
COC(=O)C1=C(N)c2c(F)cccc2C1(C#N)c1ccc(F)cc1 (configuration not stated)	MrgX1 allo act 8.4 | MrgX1 PAM conf inactive | HEK293 Ca flux inactive | HEK293 Ca counter inactive | HEK293 Ca cntr2 inactive
CC(=O)c1ccc(NC(=O)CS(=O)(=O)c2cn(CC(=O)N3CCOCC3)c3ccccc23)cc1	none
Cc1ccc(C2=Nc3cccnc3C(c3ccccc3)=NN2)cc1	none
OCCN(CCO)c1ccc2ccccc2c1	none
CCOc1ccc(C2C(C#N)=C(N)SC(N)=C2C#N)cc1OCC	none
CC(Oc1ccc(Cl)cc1Cl)C(=O)NCCC1=CCCCC1 (configuration not stated)	none
CCn1cc(/C=N\NC(=O)Cc2ccc([N+](=O)[O-])cc2)c(C)n1	none
Cc1nnc(NC(=O)c2sc3nc(-c4cccs4)cc(C(F)(F)F)c3c2N)s1	MrgX1 ag 31 | MrgX1 ag confirm 299% | HEK293 Ca flux 0.3 | HEK293 Ca counter inactive | HEK293 Ca cntr2 63
Cc1ccc2nc(NCCCO)nc(-c3ccccc3)c2c1	MrgX1 allo act 11 | MrgX1 PAM conf inactive | HEK293 Ca flux inactive | HEK293 Ca counter inactive | HEK293 Ca cntr2 inactive
CN(CC(=O)NCc1cccnc1)S(=O)(=O)c1ccc(F)cc1	none
CN1CCCC1CCNc1ccc2sc3ccccc3c(=O)c2c1 (configuration not stated)	MrgX1 ag 50 | MrgX1 ag confirm 424% | HEK293 Ca flux inactive | HEK293 Ca counter inactive | HEK293 Ca cntr2 118
O=C(C1=C(O)C(=O)N(Cc2ccco2)C1c1ccccc1F)c1cccs1 (configuration not stated)	none
CCOC(=O)c1c(NC(=O)C2CCCCC2C(=O)O)sc2c1CCCCC2 (configuration not stated)	MrgX1 allo act 16 | MrgX1 PAM conf inactive | HEK293 Ca flux inactive | HEK293 Ca counter inactive | HEK293 Ca cntr2 inactive
O=S(=O)(Nc1cccc(-c2ccc3nncn3n2)c1)c1cc(F)ccc1F	MrgX1 ag 45 | MrgX1 ag confirm 204% | HEK293 Ca flux inactive | HEK293 Ca counter inactive | HEK293 Ca cntr2 inactive
CCOc1ccc(N2C(=O)/C(=C/c3cc(OC)c(OC)c(OC)c3)N(CC(=O)OC)C2=S)cc1	none
CC1=C(C(=O)Nc2ccccc2C(F)(F)F)C(c2ccc(C)s2)NC(=S)N1 (configuration not stated)	none
Cc1nc(SCC(=O)Nc2cc(C(N)=O)cc(C(N)=O)c2)c2c(C)c(C)sc2n1	MrgX1 allo act 13 | MrgX1 PAM conf inactive | HEK293 Ca flux inactive | HEK293 Ca counter inactive | HEK293 Ca cntr2 inactive
O=C(NCc1cccnc1)c1cc2nc(-c3ccc4c(c3)OCO4)cc(C(F)(F)F)n2n1	none
CCOc1ccccc1NC(=O)CCS(=O)(=O)c1cccc2nonc12	MrgX1 allo act 7.5 (no result: RGS4 block, RGS4 pot) | MrgX1 PAM conf inactive | HEK293 Ca flux inactive | HEK293 Ca counter inactive | HEK293 Ca cntr2 inactive
COC(=O)CCc1c(C)c(C(=O)c2cc(F)c(F)c(F)c2F)c2ccccn12	none
Cc1c(Br)c(O)c(Br)c2sc(=O)oc12	MrgX1 ag 33 (no result: RGS4 block, RGS4 pot) | MrgX1 ag confirm 149% | HEK293 Ca flux inactive | HEK293 Ca counter inactive | HEK293 Ca cntr2 inactive
CC(c1ccccc1)C1C(C#N)=C(N)OC2=C1C(=O)CC(C)(C)C2 (configuration not stated)	none
OCCCCCNc1ncnc2ccccc12	MrgX1 allo act 23 | MrgX1 PAM conf inactive | HEK293 Ca flux inactive | HEK293 Ca counter inactive | HEK293 Ca cntr2 inactive
CC1(C)N=C(SCC(=O)Nc2ccc(Cl)cc2)C(c2ccccc2)=N1	none
O=S(=O)(NC(=S)NC1CCCCC1)c1ccc(Br)cc1	MrgX1 allo act 28 | MrgX1 PAM conf 25% | HEK293 Ca flux inactive | HEK293 Ca counter inactive | HEK293 Ca cntr2 inactive
Cc1nn(-c2ccccc2)nc1C(=O)Nc1nnc(C(F)(F)F)s1	MrgX1 allo act 6.5 | MrgX1 PAM conf inactive | HEK293 Ca flux inactive | HEK293 Ca counter inactive | HEK293 Ca cntr2 68
Cc1cc(NS(=O)(=O)c2c(C)c(C)cc(C)c2C)no1	none
COc1cc(/C=C/C(=O)CC(=O)/C=C/c2ccc(O)c(OC)c2)ccc1O	MrgX1 ag 143 | MrgX1 ag confirm inactive | HEK293 Ca flux 0.0325 | HEK293 Ca counter inactive | HEK293 Ca cntr2 212
CCC(C)(C)C1CCc2[nH]nc(C(=O)NCc3ccc(Cl)cc3)c2C1 (configuration not stated)	none (no result: RGS4 block, RGS4 pot)
Fc1ccc(CCNC(=S)Nc2ccc(F)c(Cl)c2)cc1	MrgX1 ag 30 | MrgX1 ag confirm 150% | HEK293 Ca flux inactive | HEK293 Ca counter inactive | HEK293 Ca cntr2 inactive
COc1ccc(CN(C)C(=O)c2oc3ccccc3c2CSC)cc1F	MrgX1 allo act 8 | MrgX1 PAM conf inactive | HEK293 Ca flux inactive | HEK293 Ca counter inactive | HEK293 Ca cntr2 inactive
Cc1cccc(C)c1NC(=O)CN(C)C(=O)CSC(=S)N1CCCC1	none
COc1ccc(C)cc1N(CC(=O)N1CCCCCC1)S(=O)(=O)c1ccc(C)cc1	MrgX1 ag 37.1 | MrgX1 ag confirm 198.4% | HEK293 Ca flux inactive | HEK293 Ca counter inactive | HEK293 Ca cntr2 inactive

Screens (PubChem BioAssay)
